# Data: ChEMBL document CHEMBL1136453, “New classes of antibacterial oxazolidinones with C-5, methylene O-linked heterocyclic side chains” (2003)
# Columns and labels:
# Enterococcus faecalis = experiment: In vitro minimum inhibitory concentration against Enterococcus faecalis; assay type: functional
# Outline: (§1)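 Agar dilution per NCCLS protocol with doubling dilutions from 128 to 0.008 mg/L, incubated at 37 °C. Strains came from an in-house culture collection. MIC reported in mg/L.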
# Staphylococcus aureus [1] = experiment: In vitro minimum inhibitory concentration against coagulase negative Staphylococcus aureus methicillin resistant (CNSMR); assay type: functional
# Staphylococcus aureus [2] = experiment: In vitro minimum inhibitory concentration against Staphylococcus aureus MRQR; assay type: functional
# Staphylococcus aureus [3] = experiment: In vitro minimum inhibitory concentration against Staphylococcus aureus Oxford; assay type: functional; settings: Staphylococcus aureus; read-out: MIC
# Streptococcus pyogenes = experiment: In vitro minimum inhibitory concentration against Streptococcus pyogenes penicillin sensitive; assay type: functional; outline: as §1
# [4] = In vivo antibacterial activity against Staphylococcus aureus after intravenous administration (5 mg/kg) in mice using (MTT) mouse thigh test
# Staphylococcus aureus [5] = experiment: In vivo antibacterial activity against Staphylococcus aureus after intravenous administration (10 mg/kg) in mice using (MTT) mouse thigh test
# Mus musculus [6] = experiment: In vivo antibacterial activity against Staphylococcus aureus after intravenous administration (5 mg/kg) in mice using (MTT) mouse thigh test
# Mus musculus [7] = experiment: In vivo antibacterial activity against Staphylococcus aureus after intravenous administration (10 mg/kg) in mice using (MTT) mouse thigh test
Structure (SMILES),MIC (Enterococcus faecalis),MIC (Staphylococcus aureus [1]),MIC (Staphylococcus aureus [2]),MIC (Staphylococcus aureus [3]),MIC (Streptococcus pyogenes),Activity [4],Activity (Staphylococcus aureus [5]),Activity (Mus musculus [6]),Activity (Mus musculus [7])
O=CN1CC=C(c2c(F)cc(N3C[C@H](COc4ccon4)OC3=O)cc2F)CC1,1 µg/mL,0.5 µg/mL,0.5 µg/mL,0.25 µg/mL,0.5 µg/mL,-0.01,0.43,,
O=C(CO)N1CC=C(c2ccc(N3C[C@H](COc4ccon4)OC3=O)cc2F)CC1,1 µg/mL,0.5 µg/mL,0.5 µg/mL,0.25 µg/mL,0.5 µg/mL,0.71,1.2,,
Cc1no[n+]([O-])c1OC[C@H]1CN(c2ccc(C3=CCOCC3)c(F)c2)C(=O)O1,2 µg/mL,2 µg/mL,2 µg/mL,1 µg/mL,4 µg/mL,0.03,0.2,,
C[C@H](O)C(=O)N1CC=C(c2ccc(N3C[C@H](COc4cnsn4)OC3=O)cc2F)CC1,1 µg/mL,0.5 µg/mL,0.5 µg/mL,0.25 µg/mL,1 µg/mL,0.43,1.14,,
O=C([C@@H](O)CO)N1CC=C(c2c(F)cc(N3C[C@H](CO)OC3=O)cc2F)CC1,1 µg/mL,0.25 µg/mL,0.5 µg/mL,0.25 µg/mL,0.5 µg/mL,0.59,1.01,,
"CC(O)C(=O)N1CC=C(c2c(F)cc(N3C[C@H](COc4ccon4)OC3=O)cc2F)CC1 (single isomer, unassigned)",1 µg/mL,0.5 µg/mL,0.5 µg/mL,0.5 µg/mL,1 µg/mL,0.49,1.02,,
CC(=O)NC[C@H]1CN(c2ccc(N3CCOCC3)c(F)c2)C(=O)O1 [LINEZOLID],,0.5 µg/mL,1 µg/mL,0.5 µg/mL,1 µg/mL,,,0.05,1.4
O=C([C@@H](O)CO)N1CC=C(c2c(F)cc(N3C[C@H](COc4ccon4)OC3=O)cc2F)CC1 [POSIZOLID],0.5 µg/mL,0.5 µg/mL,0.5 µg/mL,0.25 µg/mL,0.25 µg/mL,0.7,0.98,,
